# PolyA inhibitor – polyadenylation inhibitors in yeast reporter cells, primary screen, luminescence, S. cerevisiae; 300,000 tested, 0.02% active; S. cerevisiae SKY197-pL101 polyadenylation reporter, beta-gal luminescence; efflux-impaired pdr1/pdr3 knockout yeast; score 100 = 6 SD above DMSO; activity score, % at 12 µM; AID 1875, 2009;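 active means lowest replicate activity score at least 50, where 100 means six control SD above control mean; inconclusive means lowest score under 50 but half or more replicates reach 50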;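 further: yeast exposed to compound for 9 h at 30 °C; higher score means more reporter readthrough which indicates perturbed polyadenylation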
# NLRP3 yeast inh – NALP3 inflammasome inhibitors in reconstituted yeast, primary screen, luminescence, uHTS; Yeast reconstituted NLRP3/ASC/caspase-1, beta-gal luminescence, 24 h; inhibition, % at 10 µM; 330,000 tested, 0.39% active;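 active means inhibition of 50% or more; inactive means inhibition below 50%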;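 further: plate controls were induced DMSO wells for no effect and uninduced yeast grown without galactose for full effect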
# Calb FLC – C. albicans growth inhibition with fluconazole, primary screen, CaCi-2 strain, Alamar Blue fluorescence; 300,000 tested, 0.57% active; AID 1979, 2009; C. albicans CaCi-2 (fluconazole-resistant clinical isolate) + fluconazole, 48 h; growth inhibition, % (test concentration not listed);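 active means growth inhibition above about 58% in most replicates, limit read from the data, passing the limit was not always enough; inconclusive means exactly half the replicates above a set limit; inactive means most replicates below a set limit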;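 further: all wells also contain fluconazole at 8 µg/ml as a sub-toxic cotreatment; 0% = median of DMSO wells and 100% = median of geldanamycin control wells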
# NALP1 inh – NALP1 inflammasome inhibitors in reconstituted yeast, colorimetric, S. cerevisiae, triplicate retest | S. cerevisiae NALP1/ASC/caspase-1 growth, X-gal OD620, 72 h | inhibition, % at 10 µM | 280,000 tested, 0.61% active | AID 2071, 2009; in the data active means inhibition mostly above about 24%, no sharp cut-off; inactive means mostly below about 32%
# T cruzi repl – inhibitors of intracellular T. cruzi growth, primary screen, luminescence, NIH3T3 host cells; T. cruzi beta-gal in NIH3T3, 90 h; inhibition, % (test concentration not listed); 300,000 tested, 1.4% active;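 active means mean inhibition across valid replicates above about 55%, limit read from the data; inconclusive means mean below that limit but half or more replicates reach it; inactive means mean below it, under half of replicates reach it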;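 further: signal also drops with host cell toxicity which is not excluded here; 0% = plate median of DMSO wells and 100% = zero luminescence signal; higher percent means less beta-gal luminescence so fewer parasites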
#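 Assay system: NIH/3T3 host cells with β-galactosidase reporter T. cruzi; input: 5,000 host fibroblasts per well; compound: single 50 nL compound addition per well in DMSO; timing: ≥90 h infection period, 3 h prior cell attachment; measured by: GalScreen β-gal luminescence, detergent lysis, 60 min; evaluation: percent inhibition of parasite-derived β-gal signal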
# Lmaj promast – Leishmania major promastigote growth inhibition, primary screen. 200,000 tested, 9% active. Leishmania major promastigotes, resazurin fluorescence viability. inhibition, % at 10 µM; in the data active means inhibition above about 50%;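 further: promastigotes grown with compound for 44 hours at 28 °C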
# Active calls of the source: *; ? = inconclusive; . = no result given. Shown is part of a subset that was picked to be rich in hits.
SMILES,PolyA inhibitor,NLRP3 yeast inh,Calb FLC,NALP1 inh,T cruzi repl,Lmaj promast
COc1ccc(CCNC(=O)c2ccc(CNS(=O)(=O)c3ccc(C(C)(C)C)cc3)cc2)cc1OC,-7.4,18.5,2.9,25.3,4.2,11.8
CCn1c2c(c(=N)c3ccccc31)CCC2,-9.2,-8.1,-5.0,16.0,47.5,.
O=C(NCc1ccccc1)/C(=C/c1ccc(OC(F)F)cc1)c1ccccc1,1.1,6.5,2.2,32.9,32.2,46.3
CCOc1cccc(OCCCCN2CCOCC2)c1,-12.8,2.5,-2.4,2.7,-2.5,92.6*
Cc1ccc(NC(=S)N2CCN(C(=O)C3CCCO3)CC2)cc1 (configuration not stated),2.3,19.9,0.3,25.9,-9.5,-1.3
COC(=O)c1cc(=O)n(Cc2ccc(F)cc2)c(=Nc2ccccc2)s1,3.3,2.4,-0.3,.,32.1,.
O=C(Nc1ccc(Br)cc1)c1ccc(Br)c(S(=O)(=O)Nc2cccnc2)c1,2.0,2.1,7.3,8.9,-3.3,72.7*
O=C(CCN1C(=O)c2ccccc2C1=O)Oc1ccc2ccccc2c1,1.3,3.4,4.8,3.1,-5.5,-4.6
Cc1cc(C)c(OCCNC(=O)c2ccccc2Sc2ccccc2C#N)c(C)c1,13.4,10.5,16.2,26.6,25.0,99.5*
COc1ccc(Cc2nc3c4c(ncn3n2)Oc2c(ccc3ccccc23)C4c2ccc(OC)c(OC)c2)cc1 (configuration not stated),9.1,5.3,-0.9,36.0,33.6,30.7
O=C(Nc1nc2ccccc2[nH]1)c1ccc(F)c(S(=O)(=O)N2CCOCC2)c1,-4.1,-13.4,-5.6,7.1,-1.9,3.3
CCOc1ccc(S(=O)(=O)Nc2ccc(F)cc2)c(C)c1C,-11.8,17.8,40.4,-0.5,?,-2.1
S=c1sc2c(N3CCOCC3)ncnc2n1-c1ccccc1,24.8,9.4,0.6,39.2*,5.6,-7.9
O=C(O)CN(c1ccccn1)S(=O)(=O)c1ccc(Cl)cc1,4.9,5.7,13.1,13.2,-9.5,-3.0
Cc1ccc(-n2nnnc2SCC(=O)Nc2cccc(NC(=O)c3ccco3)c2)cc1C,6.6,3.1,-3.9,5.9,4.8,66.4*
O=c1c2c([N+](=O)[O-])cc([N+](=O)[O-])cc2sn1Cc1ccccc1,-58.6,38.5,12.2,14.7,57.0*,.
CCCN1CCN(c2ncnc3c2nnn3Cc2ccccc2)CC1,8.3,24.8,-2.7,1.7,-6.6,97.3*
COc1ccccc1S(=O)(=O)Cc1ccc(C(=O)NCC(OC)OC)o1,5.5,-3.1,-0.9,13.2,-0.6,.
CC(C(=O)Nc1ccc2c(c1)OCO2)N(c1ccc(Cl)cc1)S(C)(=O)=O (configuration not stated),-3.3,5.0,?,8.2,-5.4,96.9*
O=C(NCc1ccccc1)N1CCN(c2ccc(Cl)c(Cl)c2)CC1,-11.6,9.1,6.5,10.2,4.1,-0.8
O=c1c2nncn2c2cc(C(F)(F)F)ccc2n1CCNc1ncc(C(F)(F)F)cc1Cl,1.5,7.9,-7.3,.,1.4,.
COc1ccc(/C=C2\SC(=S)N(CCC(=O)NC3CCCC3)C2=O)cc1OC,7.9,36.1,21.5,16.7,-2.7,.
O=c1c(Cl)c(N2CCN(c3ccc(F)cc3)CC2)cnn1C12CC3CC(CC(C3)C1)C2,-10.6,10.7,-3.2,34.0,63.1*,62.5*
COc1ccc(C(C(=O)Nc2ccc(C(C)C)cc2)N(Cc2ccco2)C(=O)CC2NC(=O)NC2=O)cc1 (configuration not stated),-4.0,0.3,-1.4,10.5,5.9,3.8
CCCc1ccc(Oc2cc(N3CCOCC3)nc(-c3ccccc3)n2)cc1,.,6.2,-0.5,.,-4.5,-3.2
SMILES,PolyA inhibitor,NLRP3 yeast inh,Calb FLC,NALP1 inh,T cruzi repl,Lmaj promast
COc1ccc(-c2cn[nH]c2-c2ccc(OCc3ccc([N+](=O)[O-])cc3)cc2O)cc1OC,10.6,2.4,-10.5,.,52.3,.
CN(C)C(=O)CCSc1nnc(-c2ccco2)o1,15.5,-0.8,-29.1,2.6,-14.6,-16.9
Cc1ccc(CNC(=O)C2CCN(C(=O)Nc3ccccc3)CC2)cc1,-1.2,10.4,-2.7,3.5,-3.6,.
Cc1noc(C)c1COC(=O)[C@@H](NC(=O)c1ccccc1)C(C)C,-11.3,16.0,-6.5,23.7*,-30.9,-7.1
c1ccc(COc2cccc(CNCc3ccccn3)c2)cc1,-3.9,-18.8,-38.4,6.7,-3.0,96.5*
CC(C)(C)[C@H]1COC(=O)CCCC/C=C\C[C@H](CC(=O)N(CCO)Cc2ccccc2)C(=O)N1,.,-1.0,.,.,.,.
Cc1ccc(N2C(N)=C(C#N)C(c3cccs3)C3=C2CC(C)(C)CC3=O)cc1 (configuration not stated),8.8,8.7,1.8,10.2,12.7,98.2*
COc1ccc(S(=O)(=O)N(CCc2ccccc2)CC(=O)N/N=C/c2ccc3c(c2)OCO3)cc1,4.7,-3.3,1.4,20.2,41.6,98.5*
O=C(CSc1nnc(NC(=O)C2CC2)s1)NCc1ccco1,-6.7,8.0,-1.0,8.1,-0.3,58.6*
O=C(COC(=O)C(Cc1ccccc1)NC(=O)c1ccc(Cl)cc1)c1ccc(Cl)cc1 (configuration not stated),-13.7,17.3,14.9,18.1,-17.6,54.0*
O=C(CN1CCN(c2ccccn2)CC1)Nc1ccc(Oc2ccccc2)cc1,-4.3,27.9,14.6,-5.7,11.5,90.2*
COc1ccc(NC2=Nc3ccccc3N3C2=Nc2c(c(C)nn2-c2ccc(C)cc2)C3c2cccnc2)cc1 (configuration not stated),.,6.0,118.7*,12.1,2.9,3.3
O=C(CSc1nc2c(cnn2-c2ccccc2)c(=O)[nH]1)N1N=C(c2cccs2)CC1c1ccc(F)cc1 (configuration not stated),-12.4,6.2,5.3,27.5,41.8,68.9*
COc1ccc(N2CCN(C(c3ccccc3OC)c3nnnn3C3CCCC3)CC2)cc1 (configuration not stated),5.7,.,-0.3,4.3,.,59.3*
COc1ccccc1N(CC(=O)NC1CCCCC1C)S(=O)(=O)c1cccs1 (configuration not stated),.,11.4,.,.,.,.
COc1ccc(N=C2SC(CC(=O)Nc3ccccc3)C(=O)N2CCc2ccccn2)cc1 (configuration not stated),18.1,11.8,-5.0,29.0,-7.8,60.4*
Cc1ccccc1OCCOc1ccccc1C=C(C#N)C#N,.,.,.,5.5,.,78.2*
COc1cc(C(=O)NC(=S)N(C)Cc2ccccc2)cc(OC)c1OC,-1.2,27.1,-5.1,18.5,1.4,-10.7
Cc1oc(-c2cccc(F)c2)nc1CN(Cc1ccccc1)C[C@@H]1CCC(=O)N1,-7.7,-8.6,-0.7,-7.2,18.9,59.3*

# Source: PubChem BioAssay
